PolyA inh: inhibitors of polyadenylation in S. cerevisiae | S. cerevisiae SKY197-pL101 polyadenylation reporter, beta-gal luminescence; efflux-impaired pdr1/pdr3 knockout yeast; score 100 = 6 SD above DMSO | activity score, % at 12 µM | hit rate 0.02% among 300,000;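 active = lowest replicate activity score at least 50, where 100 means six control SD above control mean; inconclusive = lowest score under 50 but half or more replicates reach 50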;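 also: yeast exposed to compound for 9 h at 30 °C; higher score means more reporter readthrough which indicates perturbed polyadenylation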
Pemphigus Ab inh: human desmoglein-3 autoantibody binding inhibition. P32926. AID 588358. hit rate 0.48% among 310,000. binding (percent of control), % at 10 µM. DSG3-coupled beads, scFv-anti-DSG3-GFP binding, flow cytometry; hits give low values;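 active = binding more than 3 SD below its plate's average and above zero; inconclusive = below that plate limit but binding exactly zero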;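 also: hits lower antibody fragment binding to DSG3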
Target sequence (P32926 whole entry, looked up, the tested form may be a part): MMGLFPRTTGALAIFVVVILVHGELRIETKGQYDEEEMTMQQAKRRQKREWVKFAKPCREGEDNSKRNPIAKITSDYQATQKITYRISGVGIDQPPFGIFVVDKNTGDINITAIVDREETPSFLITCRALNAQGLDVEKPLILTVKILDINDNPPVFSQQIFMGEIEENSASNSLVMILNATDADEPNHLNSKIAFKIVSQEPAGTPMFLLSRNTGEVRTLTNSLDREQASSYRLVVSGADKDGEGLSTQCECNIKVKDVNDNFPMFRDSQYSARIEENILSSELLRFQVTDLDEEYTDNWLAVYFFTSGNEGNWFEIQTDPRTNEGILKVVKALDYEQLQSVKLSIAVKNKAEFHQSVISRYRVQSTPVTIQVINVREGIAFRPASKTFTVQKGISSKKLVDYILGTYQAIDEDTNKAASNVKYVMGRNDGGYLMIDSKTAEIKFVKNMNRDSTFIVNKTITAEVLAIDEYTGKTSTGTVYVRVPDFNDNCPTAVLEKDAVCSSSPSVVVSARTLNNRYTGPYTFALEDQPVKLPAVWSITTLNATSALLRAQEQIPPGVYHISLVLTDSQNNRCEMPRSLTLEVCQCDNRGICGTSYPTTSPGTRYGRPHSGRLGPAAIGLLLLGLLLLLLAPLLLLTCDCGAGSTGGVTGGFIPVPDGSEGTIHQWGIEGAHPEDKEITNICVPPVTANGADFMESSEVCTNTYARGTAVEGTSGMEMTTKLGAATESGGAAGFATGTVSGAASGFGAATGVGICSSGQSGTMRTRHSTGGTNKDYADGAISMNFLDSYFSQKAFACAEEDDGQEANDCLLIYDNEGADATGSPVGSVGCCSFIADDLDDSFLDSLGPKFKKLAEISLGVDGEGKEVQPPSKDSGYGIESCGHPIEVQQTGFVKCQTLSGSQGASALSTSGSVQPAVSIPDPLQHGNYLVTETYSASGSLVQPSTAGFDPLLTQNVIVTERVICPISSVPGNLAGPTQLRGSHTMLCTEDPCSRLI
NALP3 yeast inh: inhibitors of NALP3 inflammasome in yeast | AID 2825 | inhibition, % at 10 µM | Yeast reconstituted NLRP3/ASC/caspase-1, beta-gal luminescence, 24 h | hit rate 0.39% among 330,000;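 active = inhibition of 50% or more; inactive = inhibition below 50%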;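 also: plate controls were induced DMSO wells for no effect and uninduced yeast grown without galactose for full effect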
NALP1 inh: blocks the NALP1 inflammasome reconstituted in yeast | inhibition, % at 10 µM | S. cerevisiae NALP1/ASC/caspase-1 growth, X-gal OD620, 72 h | AID 2071 | hit rate 0.61% among 280,000; in the data active = inhibition mostly above about 24%, no sharp cut-off; inactive = mostly below about 32%
ALR inh: inhibitors of human sulfhydryl oxidase ALR | P55789 | purified ALR, DTT oxidation, H2O2 HRP-luminol luminescence | inhibition, % (test concentration not listed) | hit rate 3.8% among 290,000 | AID 485317;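 active = mean replicate inhibition above about 79%, with every replicate also reaching it, limit read from the data; inconclusive = only one of the two criteria met; inactive = mean below limit and not every replicate reaching it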
Arrestin-AP2 inh: human beta-arrestin and AP2 interaction inhibition; FITC-arrestin peptide / GST-AP2 beads, flow cytometry; AP2 beta2 appendage carries R879A mutation; inhibition, % at 10 µM; hit rate 0.31% among 340,000; AID 504490;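 active = inhibition above a set limit, near 3 SD of compounds lacking own fluorescence, cut at about 54% in these data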;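 also: plate controls were DMSO wells for no effect and 5 µM unlabelled arrestin peptide for full effect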
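System: GST-tagged AP2 beta2-adaptin appendage (R879A) on 4 µm glutathione beads / Reagent: FITC-arrestin peptide, 50 nM / Detection: HyperCyt-sampled flow cytometry, FL1 channel, ex 488/em 535 nm / Timing: 12 min plus 1 h, RT / Buffer or medium: PBS plus Tween 20 (0.05%) and BSA (0.1%)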
* marks the source's active call; other numbers are inactive results; u = inconclusive; x = no result given. Shown are actives, neighbours in structure and some others; about 4.6% of the full set was active somewhere.

SMILES | PolyA inh | Pemphigus Ab inh | NALP3 yeast inh | NALP1 inh | ALR inh | Arrestin-AP2 inh
CCOCCCNC(=O)c1ccc(-n2c(=S)[nH]c3ccccc3c2=O)cc1 | -8.5 | 111.9 | -2.8 | -14.6 | 84.3* | 7.3
CCOC(=O)c1c(SCCN2CCCCC2)n(-c2ccccc2)c(=S)n(-c2ccccc2)c1=O | x | x | x | x | x | 21.5
O=C(CSc1ncnc2c1oc1ccccc12)Nc1nc2ccccc2s1 | 16.3 | 100.0 | -26.3 | 32.5 | 95.5* | -18.4
O=C1NC(=O)C2(CCCc3c([N+](=O)[O-])cccc32)N1 (stereo unspecified) | x | 107.8 | x | x | x | x
Cc1ccc(/C=N/Nc2ccc(C(=O)O)cc2)o1 | -9.7 | 92.7 | 19.5 | 7.4 | 98.4* | 7.1
COc1ccc(-c2noc(N3CCCC(C(=O)Nc4ccc(C(C)=O)cc4)C3)n2)cc1 (stereo unspecified) | -0.1 | x | 22.8 | 8.2 | -3.6 | -2.8
CC(C)c1ccc(NC(=O)C2CCCCN2S(=O)(=O)c2ccccc2)cc1 (stereo unspecified) | x | 100.9 | 20.5 | x | x | 26.1
CNC(=O)CSCc1cnn(-c2ccccc2)c1-n1cccc1 | -14.6 | x | 8.1 | 41.2* | -0.5 | 1.2
Cc1ccc(N2C(=O)CC(NNC(=O)c3cccc(S(=O)(=O)N4CCCC4)c3)C2=O)cc1 (stereo unspecified) | -2.6 | 101.5 | 10.6 | 12.6 | 94.9* | 32.6
Cc1cccc2nc(-c3cccnc3)c(Nc3ccccc3)n12 | -5.7 | 99.2 | 7.8 | -13.1 | 97.4* | -2.0
COc1ccc(S(=O)(=O)N2CCN(CC(O)COc3ccc(CC#N)cc3)CC2)cc1OC (stereo unspecified) | -21.6 | 101.3 | 7.5 | 18.6 | -0.7 | 25.9
COc1ccc(-c2noc(CCC(=O)N3CCN(c4ccccc4)CC3)n2)cc1 | x | 91.2 | x | x | x | -15.0
COc1cccc2sc(NN)nc12 | 6.8 | 99.4 | 5.6 | 5.0 | 98.4* | 29.1
O=S(=O)(c1ccc(Cl)cc1)N1CCN=C1SCc1cccnc1 | 9.9 | 96.3 | 13.5 | 0.2 | 96.9* | -2.4
CC(C)(C)Cc1c(-c2ccc(Br)cc2)nc2ccc(Cl)cn12 | x | 109.9 | x | x | x | x
COC(=O)c1ccc(NC(=O)c2ccc(C)cc2)o1 | 8.1 | 107.0 | 18.4 | 0.9 | 98.2* | 5.2
Cc1ccc(CN2CCN(/N=C/c3cccnc3)CC2)cc1 | -9.0 | 98.1 | 3.4 | 28.1 | x | 36.9
Cc1cccc(N=Cc2cc3c(cc2[N+](=O)[O-])OCO3)c1 | 7.4 | x | 9.3 | 12.1 | x | 9.2
O=C(Oc1ccc(=O)[nH]n1)c1ccccc1 | x | 103.0 | x | x | x | x
O=C(CSc1nc(O)c(Cc2ccccc2)c(=O)[nH]1)Nc1ccccc1 | -7.5 | 96.9 | 19.0 | 4.6 | 98.7* | 48.6
Cn1c(N)c(C(=O)COC(=O)CNC(=O)c2ccccc2)c(=O)n(C)c1=O | x | 94.3 | 4.7 | x | 2.8 | -8.6
O=C(CN1CCN(c2ccccc2)CC1)c1ccc2cc[nH]c2c1 | -6.3 | 101.8 | 20.7 | 37.7* | 4.5 | 12.6
O=c1cc(CSc2ccccc2)[nH]c2ccccc12 | 0.1 | 87.9 | 9.5 | -1.8 | -2.5 | 2.5
CC(=O)N1CCN=C1SCc1cccc(C)c1 | 5.2 | 101.0 | 13.6 | 15.8 | 96.1* | 41.1
Cc1ccccc1-c1csc(N)n1 | x | 89.4 | x | x | x | 3.4
SMILES | PolyA inh | Pemphigus Ab inh | NALP3 yeast inh | NALP1 inh | ALR inh | Arrestin-AP2 inh
O=C(c1ccco1)N1CCN=C1SCc1cccnc1 | 0.3 | 95.4 | 11.8 | 11.7 | 99.0* | -4.4
Cc1cccc(C(=O)Nc2nnc(-c3ccncc3)o2)c1 | 12.6 | 106.1 | -10.5 | -7.0 | 97.2* | -1.3
Cc1ccccc1Nc1c(-c2ccccn2)nc2ccccn12 | -19.5 | 82.1 | 2.5 | -19.3 | 98.7* | -2.1
COc1ccccc1CNC(=O)c1cc2ccccc2o1 | -20.8 | 117.3 | 33.3 | 8.6 | -2.7 | 7.8
Cc1nn(-c2ccccc2)c2nc(-c3ccco3)cc(C(=O)O)c12 | 1.2 | 101.3 | 6.0 | -2.1 | 97.0* | 4.6
CN1CCN(S(=O)(=O)c2ccc3[nH]c(=O)oc3c2)CC1 | 11.9 | 90.3 | 22.4 | 15.3 | 1.0 | 31.4
O=c1c2ccccc2nnn1-c1ccccc1[N+](=O)[O-] | x | 105.1 | x | x | x | x
Cc1c(Br)c(O)c(Br)c(O)c1/C=N/n1c(-c2ccccc2)n[nH]c1=S | -1.4 | 103.2 | 8.3 | -45.0 | 97.7* | 35.1
CCOc1ccccc1NC(=O)COC(=O)C12CC3CC(CC(O)(C3)C1)C2 | x | 97.0 | -1.1 | x | x | 3.8
CN1CCc2cc3c(c4c2[C@H]1[C@H](O)c1ccccc1-4)OCO3 | -1.7 | 102.7 | 35.6 | -6.9 | -33.8 | -3.0
CCCCc1nc2n[nH]c(N)c2c2c1CSC(C)(C)C2 | -0.4 | 96.2 | 11.1 | 0.0 | x | 0.3
COc1cc(/C=N/N=C(\N)c2nonc2N)ccc1O | -6.4 | 97.2 | -33.8 | 3.7 | 99.1* | -10.7
CCN(CC(=O)NCc1ccc(F)cc1)CC(=O)Nc1cc(S(=O)(=O)N(C)C)ccc1C | x | 98.6 | 25.0 | x | 14.9 | -2.6
COc1ccc2nc(C)cc(SCC(=O)N/N=C/c3ccc(O)c(O)c3)c2c1 | 16.6 | 96.1 | 29.1 | 14.3 | 88.3* | -2.5
C=CCN1C=CC=C/C1=C1\SC(=S)N(C)C1=O | 1.8 | 102.3 | 7.5 | 6.6 | 99.2* | -35.9
CC(=O)Nc1ccc(S(=O)(=O)NN=c2sc3ccccc3n2C)cc1N | x | 107.0 | x | x | x | x
CC(C)(C)C(=O)/C=C/Nc1ccccc1O | 4.5 | 109.1 | 19.4 | 14.7 | 98.9* | -3.2
CC(C)c1ccc(NC2CCCN(C(=O)c3ccsc3)C2)cc1 (stereo unspecified) | 5.5 | 128.3 | 13.7 | 10.2 | 98.4* | 5.7
Cc1ccc(C)c(Cn2c(CN(C)Cc3ccccc3)nc3c2c(=O)n(C)c(=O)n3C)c1 | 19.2 | 105.8 | -0.4 | 40.2* | x | 6.7
COC1=C(C)C(O)=C(C(=O)/C=C/c2ccccc2)C(=O)C1(C)C | -13.2 | 101.7 | 12.8 | 14.2 | 97.5* | x
Cc1ccc(OCC(=O)OC2CCS(=O)(=O)C2)cc1 (stereo unspecified) | 2.1 | 101.6 | 5.2 | -8.2 | -5.8 | 9.9
CCc1nc(NCC2CC2)c2nnn(Cc3ccccc3)c2n1 | x | 105.8 | x | x | x | x
CN(C(=O)CSc1nc2ccc(Cl)cc2[nH]1)C1CCS(=O)(=O)C1 (stereo unspecified) | x | 99.6 | -16.7 | x | x | 5.2
CC(C)[C@H](NS(=O)(=O)c1cccc(Cl)c1)C(=O)OCC(=O)NC(=O)CN1CCCC1=O | x | 95.9 | 18.6 | x | -5.8 | 14.6

Screens: PubChem, several laboratories
